PGC1a acetyl inh: inhibitors of PGC1a acetylation signal, primary screen, cell-based, U2OS, AlphaScreen, inhibitor mode | AlphaScreen anti-acetyl-lysine; with virally co-expressed GCN5 acetyltransferase | inhibition, % at 15.6 µM | hit rate 0.17% among 350,000;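 active = every replicate shows inhibition of at least 40%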
Xi reactivation: activators of inactive X chromosome reactivation, primary screen, imaging, XiGFP fibroblasts, GFP high-content imaging, set 2. XiGFP mouse fibroblasts, % GFP-positive cells imaging, 3 d; cells co-treated with 5-aza-dC sensitizer; scaled so ellipticine positive control = 100%. activation, % at 7.58 µM. hit rate 0.055% among 360,000;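 active = mean normalized replicate activation at least 10% and every replicate at or above 10%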
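System: 68-5-11 XiGFP fibroblast line | Buffer or medium: DMEM containing 5-aza-dC | Compound: Single point | Times: Compounds 3 days, fix/stain 15 min at room temperature | Benchmarks: Positive control ellipticine, 6 µM final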
GSIS activator: GLuc luminescence reporter in INS-1E cells, primary screen for activators of glucose-dependent secretion of insulin. INS-1E GLuc reporter insulin secretion, 2-3 h. activation, % at 16.6 µM. hit rate 0.61% among 370,000;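 active = lowest replicate activation of at least 40%, so every replicate reaches that level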
MLL AF4-AF9 inh: inhibitors of AF4 peptide binding to AF9, primary screen, biochemical, AlphaScreen, biotin-AF4 peptide, FLAG-AF9, single point; AID 651704, 2012; hit rate 0.47% among 350,000; inhibition, % at 10 µM;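 active = every replicate reaching a set inhibition limit, whatever the replicate mean, cut at about 25% in these data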
Target sequence (P42568 whole entry, looked up): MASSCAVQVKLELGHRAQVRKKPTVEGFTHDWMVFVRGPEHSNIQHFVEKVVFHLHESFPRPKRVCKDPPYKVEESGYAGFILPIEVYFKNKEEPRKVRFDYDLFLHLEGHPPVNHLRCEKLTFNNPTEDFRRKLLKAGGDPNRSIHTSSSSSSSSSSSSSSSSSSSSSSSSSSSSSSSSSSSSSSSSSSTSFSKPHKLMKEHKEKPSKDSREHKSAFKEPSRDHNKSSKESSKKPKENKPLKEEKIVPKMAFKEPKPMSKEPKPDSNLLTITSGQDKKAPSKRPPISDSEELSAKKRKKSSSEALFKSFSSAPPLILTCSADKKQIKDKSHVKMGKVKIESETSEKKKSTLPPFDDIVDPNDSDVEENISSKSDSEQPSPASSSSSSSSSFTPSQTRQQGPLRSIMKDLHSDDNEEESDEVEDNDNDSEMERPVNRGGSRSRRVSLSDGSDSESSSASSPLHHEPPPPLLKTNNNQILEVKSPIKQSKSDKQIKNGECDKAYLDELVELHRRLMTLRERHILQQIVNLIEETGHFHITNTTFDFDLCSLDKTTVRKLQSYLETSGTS
PAX8 reporter: inhibitors of PAX8-driven TPO luciferase reporter, primary screen, RMG-I cells, single concentration; SteadyGlo, 24 h; AID 652154, 2013; inhibition, % at 12.6 µM; hit rate 1.2% among 360,000;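 active = mean replicate inhibition at least 60% with every replicate also reaching 60%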;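 note: luciferase light reporting Pax8 driven TPO promoter activity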
EWS-Fli inh: EWS/Fli-driven NR0B1 reporter inhibitors, primary screen, A673 cells, NR0B1 luciferase, luminescence, MLPCN library; viability-normalised; inhibition, % at 12.6 µM; hit rate 0.67% among 350,000; AID 651661, 2012;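 active = mean inhibition of at least 50% after viability correction, with every replicate also passing that limit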;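 note: firefly luciferase signal divided by Alamar Blue viability fluorescence both relative to DMSO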
AlphaScreen intf: AlphaScreen signal interference counter-screen, dose response, artefact control, biochemical, cherry-picked samples, luminescence; shares compounds with MLL AF4-AF9 inh; AC50, µM (titrated, usually from 12 µM); hit rate 45% among 530; AID 720494, 2013; cut-off not given, nearly all actives have AC50 up to about 14 µM
A number is an active result. Only some compounds are listed: those with a hit (about 2.1% of all), similar ones and a draw of the others.

Screening O=C1NCCOCc2cn(nn2)CC[C@H]1Cc1ccccc1 returned Xi reactivation inactive and GSIS activator inactive.
For Cn1c(=O)cc2c3c(c(N4CCCCC4)ccc31)C(=O)c1ccccc1-2 the results were PGC1a acetyl inh inactive, Xi reactivation inactive, GSIS activator inactive, MLL AF4-AF9 inh 54, PAX8 reporter inactive, EWS-Fli inh inactive and AlphaScreen intf 10µM.
`COc1ccc(N2CCN(C(=O)C3CCCN(S(=O)(=O)c4c(C)noc4C)C3)CC2)cc1` (centres undefined) gave PGC1a acetyl inh inactive, Xi reactivation inactive, GSIS activator inactive, MLL AF4-AF9 inh 28, PAX8 reporter inactive, EWS-Fli inh inactive and AlphaScreen intf inactive.
For Nc1ccc(N)c(C(=O)O)c1 the results were PGC1a acetyl inh inactive, MLL AF4-AF9 inh 27 and AlphaScreen intf inactive.
`COc1ccc(S(=O)(=O)Nc2ccc3c(c2)C(=O)N([C@@H](C)CO)C[C@H](C)[C@@H](CN(C)S(=O)(=O)c2ccc(C)cc2)OCCCC[C@H](C)O3)cc1` gave PGC1a acetyl inh inactive, Xi reactivation inactive, GSIS activator inactive, MLL AF4-AF9 inh inactive, PAX8 reporter inconclusive and EWS-Fli inh inactive.
Screening Cc1noc(C)c1NC(=O)N[C@H]1CC[C@@H](CCNC(=O)C2CCC2)O[C@@H]1CO returned PGC1a acetyl inh inactive, Xi reactivation inactive, GSIS activator inactive, MLL AF4-AF9 inh inactive, PAX8 reporter inactive and EWS-Fli inh inactive.
Screening Cc1cc(C(=O)Nc2ccc3c(c2)C(=O)N(C)[C@H]2CC[C@H](CC(=O)NCc4ccc(-c5ccccc5)cc4)O[C@H]2CO3)no1 returned Xi reactivation inactive, GSIS activator inactive, MLL AF4-AF9 inh inactive, PAX8 reporter inactive and EWS-Fli inh inactive.
`CC(=O)N1Cc2cc(C(=O)NCc3cccc(F)c3)nc(-c3cccc(C4=CCCC4)c3)c2[C@@H]1CCO` gave PGC1a acetyl inh inactive, Xi reactivation inactive, GSIS activator inactive, MLL AF4-AF9 inh inactive and EWS-Fli inh inactive.
CN=c1scc(-c2ccccc2F)n1/N=C(\C)c1cccnc1 was read as PGC1a acetyl inh inactive, Xi reactivation inactive, GSIS activator inactive, MLL AF4-AF9 inh 37, PAX8 reporter inactive, EWS-Fli inh inactive and AlphaScreen intf inactive.
NS(=O)(=O)c1ccc(N2N=C(c3ccccc3)CC2c2ccccc2Br)cc1 (centres undefined) was read as PGC1a acetyl inh inactive, Xi reactivation inactive, GSIS activator inactive, MLL AF4-AF9 inh inactive, PAX8 reporter inactive and EWS-Fli inh inactive.
`CCOc1ncccc1C(=O)Nc1ccc(F)cc1` gave PGC1a acetyl inh inactive, Xi reactivation inactive, GSIS activator inactive, MLL AF4-AF9 inh inactive, PAX8 reporter inactive and EWS-Fli inh inactive.
For Cc1cccc(N=NC(=S)NNc2cccc(C)c2)c1 the results were PGC1a acetyl inh inactive, Xi reactivation inactive, GSIS activator inactive, MLL AF4-AF9 inh 36, PAX8 reporter inactive, EWS-Fli inh inactive and AlphaScreen intf 1µM.
Screening Cn1cc(CN2CCC(C(=O)NC(c3ccc(F)cc3)c3ccc4ccccc4n3)CC2)c2ccccc21 (centres undefined) returned PGC1a acetyl inh inactive, Xi reactivation inactive, GSIS activator inactive, MLL AF4-AF9 inh 25, PAX8 reporter inactive, EWS-Fli inh inactive and AlphaScreen intf inactive.
COc1ccccc1C#Cc1ccc2c(c1)O[C@H](CN(C)Cc1cncnc1)[C@H](C)CN([C@H](C)CO)S2(=O)=O was read as PGC1a acetyl inh inactive, Xi reactivation inactive, GSIS activator inactive, MLL AF4-AF9 inh inactive, PAX8 reporter inactive and EWS-Fli inh inactive.
For CCOc1ccc(Nc2ccc([N+](=O)[O-])c3nonc23)cc1 the results were Xi reactivation inactive, GSIS activator inactive, MLL AF4-AF9 inh 29, PAX8 reporter inactive, EWS-Fli inh inactive and AlphaScreen intf inactive.
Cc1cccc(C(=O)OCC(=O)NCc2cccs2)c1 was read as PGC1a acetyl inh inactive, Xi reactivation inactive, GSIS activator inactive, MLL AF4-AF9 inh inactive, PAX8 reporter inactive and EWS-Fli inh inactive.

Compound activity deposited in PubChem by Broad Institute.
